The text below walks through data of ChEMBL document CHEMBL1140681, “Structure-based design of alpha-amido aldehyde containing gluten peptide analogues as modulators of HLA-DQ2 and transglutaminase 2” (Bioorg Med Chem, 2007).

pEC50, pKi: −log10 of the molar value. The source made the active and inactive calls. No cut-off for these calls is given here. Square brackets hold non-standard residues; d marks the D form. Peptide text beside a SMILES is read from it. * marks the point of attachment. 5FAM = O=C1OC2(c3ccc(O)cc3Oc3cc(O)ccc32)c2ccc(C(=O)*)cc21; Orn = NCCC[C@H](N)C(=O)O; Dab = NCC[C@H](N)C(=O)O; Dap = NC[C@H](N)C(=O)O; Glyoxylyl = O=CC(=O)*

The target in assay [1] is T1, Protein-glutamine gamma-glutamyltransferase (Homo sapiens) (UniProt P21980).
T1 sequence (whole entry): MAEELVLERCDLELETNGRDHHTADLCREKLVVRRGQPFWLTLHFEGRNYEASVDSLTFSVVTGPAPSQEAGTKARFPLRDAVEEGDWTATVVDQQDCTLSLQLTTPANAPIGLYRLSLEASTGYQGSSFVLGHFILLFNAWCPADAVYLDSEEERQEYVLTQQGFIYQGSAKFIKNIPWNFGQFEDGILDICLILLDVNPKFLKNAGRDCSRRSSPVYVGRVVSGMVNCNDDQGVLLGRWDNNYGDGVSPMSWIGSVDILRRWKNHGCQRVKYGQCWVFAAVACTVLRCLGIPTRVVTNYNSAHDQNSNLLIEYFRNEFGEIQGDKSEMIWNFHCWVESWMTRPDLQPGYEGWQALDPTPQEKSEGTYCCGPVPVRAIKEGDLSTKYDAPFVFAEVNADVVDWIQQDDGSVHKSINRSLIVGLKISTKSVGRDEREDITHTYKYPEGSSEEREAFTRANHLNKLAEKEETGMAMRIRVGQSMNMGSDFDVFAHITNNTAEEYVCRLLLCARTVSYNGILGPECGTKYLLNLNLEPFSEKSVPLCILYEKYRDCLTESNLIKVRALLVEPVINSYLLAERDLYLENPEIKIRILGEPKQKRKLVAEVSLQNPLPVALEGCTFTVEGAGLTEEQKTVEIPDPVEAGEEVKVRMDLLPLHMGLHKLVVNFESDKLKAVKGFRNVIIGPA
In words: Inhibition of human recombinant TG2 at 750 uM.

Assay [2] can be described thus: Enhancement of antigen presentation in HLA-DQ2 homozygous B-lymphoblastoid VAVY cells. The assay is classed as functional, cell-based, Homo sapiens. Put shortly:
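VAVY cells γ-irradiated (12,000 rads), pulsed with peptides for 10 h, washed by centrifugation, then co-cultured 1:1 with DQ2-αI-responsive polyclonal T cells for 48 h. [³H]thymidine (1 μCi/well) added for 18–24 h; incorporated radioactivity counted as a measure of surface peptide-DQ2 complexes; EC50 derived from titration.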

The test system of the next assay is VAVY. The experiment in a line: Induction of cell proliferation in HLA-DQ2 homozygous B-lymphoblastoid VAVY cells at 10 uM after overnight incubation. The assay is classed as functional, cell-based. The following applies: Homo sapiens. Put shortly: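 γ-Irradiated (12,000 rads) VAVY cells at 2×10^6 cells/ml pulsed with 10 μM peptide for 2 h or overnight, then washed out by centrifugation (800g, 3 min, 4°C). Re-suspended APCs (1×10^6/ml) co-cultured 48 h with equal volume of P28 TCL1 T cells (1×10^6/ml); [³H]thymidine 1 μCi/well for 18–24 h; proliferation by scintillation counting.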

The target in assay [3] is T1, Protein-glutamine gamma-glutamyltransferase (Homo sapiens). In words: Inhibition of human recombinant TG2 at 100 uM.
Assay [4] shares this target. The experiment in a line: Inhibition of human recombinant TG2 at 500 uM.
The target in assay [5] is T2, Protein-glutamine gamma-glutamyltransferase (Homo sapiens, UniProt P21980).
T2 sequence (P21980 whole entry): T1 sequence (whole entry)
The experiment in a line: Inhibition of human recombinant TG2. In a few lines: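 Continuous spectrophotometric coupled deamidation assay with recombinant human TG2: MOPS buffer pH 7.2 with CaCl2, EDTA, α-ketoglutarate, glutamate dehydrogenase and NADH; Z-Gln-Gly substrate (10–40 mM); reaction started by adding TG2. Velocities from linear regression; Ki by non-linear fitting of velocity vs ZQG to Michaelis-Menten with Vmax fixed at the uninhibited value.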

As for `CC(C)C[C@H](NC(=O)[C@H](NC(=O)C=O)NC(=O)[C@@H]1CCCN1C(=O)[C@H](CCC(N)=O)NC(=O)[C@@H]1CCCN1)C(=O)N1CCC[C@H]1C(=O)N[C@@H](Cc1ccccc1)C(=O)O`, the outcome in assay [1] was inactive.
On to `CC(C)C[C@H](NC(=O)c1ccc2c(c1)C(=O)OC21c2ccc(O)cc2Oc2cc(O)ccc21)C(=O)N[C@@H](CCC(N)=O)C(=O)N[C@@H](CC(C)C)C(=O)N[C@@H](CCC(N)=O)C(=O)N1CCC[C@H]1C(=O)N[C@@H](Cc1ccccc1)C(=O)N1CCC[C@H]1C(=O)N[C@@H](CCC(N)=O)C(=O)N1CCC[C@H]1C(=O)N[C@@H](CCC(=O)O)C(=O)N[C@@H](CC(C)C)C(=O)N1CCC[C@H]1C(=O)N[C@@H](Cc1ccc(O)cc1)C(=O)N1CCC[C@H]1C(=O)N[C@@H](CCC(N)=O)C(=O)N1CCC[C@H]1C(=O)N[C@@H](CCC(=O)O)C(=O)N[C@@H](CC(C)C)C(=O)N1CCC[C@H]1C(=O)N[C@@H](Cc1ccc(O)cc1)C(=O)O` (5FAM-LQLQPFPQPELPYPQPELPY-OH), for which the pEC50 in assay [2] was 7.80.
The same measure, in the same setting: in the case of `CC(C)C[C@H](NC(=O)c1ccc2c(c1)C(=O)OC21c2ccc(O)cc2Oc2cc(O)ccc21)C(=O)N[C@@H](CCC(N)=O)C(=O)N[C@@H](CC(C)C)C(=O)N[C@@H](CCC(N)=O)C(=O)N1CCC[C@H]1C(=O)N[C@@H](Cc1ccccc1)C(=O)N1CCC[C@H]1C(=O)N[C@@H](CNC(=O)C=O)C(=O)N1CCC[C@H]1C(=O)N[C@@H](CCC(=O)O)C(=O)N[C@@H](CC(C)C)C(=O)N1CCC[C@H]1C(=O)N[C@@H](Cc1ccc(O)cc1)C(=O)N1CCC[C@H]1C(=O)N[C@@H](CNC(=O)C=O)C(=O)N1CCC[C@H]1C(=O)N[C@@H](CCC(=O)O)C(=O)N[C@@H](CC(C)C)C(=O)N1CCC[C@H]1C(=O)N[C@@H](Cc1ccc(O)cc1)C(=O)O` (5FAM-LQLQPFP[Dap](Glyoxylyl)PELPYP[Dap](Glyoxylyl)PELPY-OH) it was 7.41; in that of `CC(C)C[C@H](NC(=O)c1ccc2c(c1)C(=O)OC21c2ccc(O)cc2Oc2cc(O)ccc21)C(=O)N[C@@H](CCC(N)=O)C(=O)N1CCC[C@H]1C(=O)N[C@@H](Cc1ccccc1)C(=O)N1CCC[C@H]1C(=O)N[C@@H](CCC(N)=O)C(=O)N1CCC[C@H]1C(=O)N[C@@H](CCC(=O)O)C(=O)N[C@@H](CC(C)C)C(=O)N1CCC[C@H]1C(=O)N[C@@H](Cc1ccc(O)cc1)C(=O)O` (5FAM-LQPFPQPELPY-OH), 5.48.
Turning to `CC(C)C[C@H](NC(=O)c1ccc2c(c1)C(=O)OC21c2ccc(O)cc2Oc2cc(O)ccc21)C(=O)N[C@@H](CCC(N)=O)C(=O)N1CCC[C@H]1C(=O)N[C@@H](Cc1ccccc1)C(=O)N1CCC[C@H]1C(=O)N[C@@H](CNC(=O)C=O)C(=O)N1CCC[C@H]1C(=O)N[C@@H](CCC(=O)O)C(=O)N[C@@H](CC(C)C)C(=O)N1CCC[C@H]1C(=O)N[C@@H](Cc1ccc(O)cc1)C(=O)O` (5FAM-LQPFP[Dap](Glyoxylyl)PELPY-OH), in assay [2], the pEC50 is 6.00. The result in the assay on VAVY was Active.
Regarding `CC(=O)NCC[C@H](NC(=O)[C@@H]1CCCN1C(=O)[C@H](CCC(N)=O)NC(=O)[C@@H]1CCCN1C(=O)c1ccc2c(c1)C(=O)OC21c2ccc(O)cc2Oc2cc(O)ccc21)C(=O)N[C@@H](CC(C)C)C(=O)N1CCC[C@H]1C(=O)N[C@@H](Cc1ccccc1)C(=O)O` (5FAM-PQP[Dab](Ac)LPF-OH), in assay [3], the result was inactive.
On to `CC(C)C[C@H](NC(=O)[C@H](CCCCNC(=O)C=O)NC(=O)[C@@H]1CCCN1C(=O)[C@H](CCC(N)=O)NC(=O)[C@@H]1CCCN1)C(=O)N1CCC[C@H]1C(=O)N[C@@H](Cc1ccccc1)C(=O)O` (H-PQPK(Glyoxylyl)LPF-OH), for which, in assay [4], the outcome was inactive.
For the compound `CC(C)C[C@H](NC(=O)[C@H](CCNC(=O)C=O)NC(=O)[C@@H]1CCCN1C(=O)[C@H](CCC(N)=O)NC(=O)[C@@H]1CCCN1)C(=O)N1CCC[C@H]1C(=O)N[C@@H](Cc1ccccc1)C(=O)O` (H-PQP[Dab](Glyoxylyl)LPF-OH), the pKi in assay [5] was 4.40.
Regarding `CC(C)C[C@H](NC(=O)[C@H](CNC(=O)C=O)NC(=O)[C@@H]1CCCN1C(=O)[C@H](CCC(N)=O)NC(=O)[C@@H]1CCCN1)C(=O)N1CCC[C@H]1C(=O)N[C@@H](Cc1ccccc1)C(=O)O` (H-PQP[Dap](Glyoxylyl)LPF-OH), the pKi in assay [5] is 3.52.
For the compound `CC(C)C[C@H](NC(=O)[C@H](CCCNC(=O)C=O)NC(=O)[C@@H]1CCCN1C(=O)[C@H](CCC(N)=O)NC(=O)[C@@H]1CCCN1)C(=O)N1CCC[C@H]1C(=O)N[C@@H](Cc1ccccc1)C(=O)O` (H-PQP[Orn](Glyoxylyl)LPF-OH), the negative-log Ki (pKi) in assay [5] is 3.70.

In general, pEC50 refers to −log10 of the EC50, conventionally taken in molar units. What is called pKi is the negative decadic logarithm of the Ki, by convention in mol/L.
